Columns and labels:
[1] = tested on: Human immunodeficiency virus 1; assay: Ratio of EC50 for HIV1 NL4-3 harboring L10F/D30N/K45I/A71V/T74S amino acid substitution in protease encoding region to EC50 for HIV1 NL4-3; format: functional
[2] = tested on: Human immunodeficiency virus 1; assay: Ratio of EC50 for HIV1 NL4-3 harboring L10F/V32I/M46I/I54M//A71V/I84V amino acid substitution in protease encoding region to EC50 for HIV1 NL4-3; format: functional
Procedure, shortened: (§1)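 MT-4 cells (10^5/ml) infected with 100 TCID50s of PI-selected HIV-1NL4-3 variants or the parental strain, with or without serial drug concentrations, at 37°C. Day 7 supernatant p24 Gag measured by chemiluminescent enzyme immunoassay. […] Triplicate. Ratio is variant EC50 over wild-type EC50.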

[3] = tested on: Human immunodeficiency virus 1; assay: Ratio of EC50 for HIV1 TM harboring L10I/K14R/R41K/M46L/I54V/L63P/A71V/V82A/L90M/I93L in protease encoding region to EC50 for HIV1 ERS104pre; format: functional
Procedure, shortened: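 PHA-stimulated PBMs (10^6/ml) infected with 50 TCID50s of primary HIV-1 isolate and cultured with 10-fold serial drug dilutions. Day 7 supernatant p24 Gag measured by chemiluminescent enzyme immunoassay. […] Triplicate. Ratio is resistant isolate EC50 over reference isolate EC50.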

[4] = tested on: Human immunodeficiency virus 1; assay: Ratio of EC50 for HIV1 NL4-3 harboring L10F/L24I/M46I/L63P/A71V/G73S/V82T amino acid substitution in protease encoding region to EC50 for HIV1 NL4-3; format: functional; procedure, shortened: as §1
[5] = tested on: Human immunodeficiency virus 1; assay: Antiviral activity against HIV1 A harboring L10I/I15V/E35D/N37E/K45R/I54V/L63P/A71V/V82T/L90M/I93L/C95F in protease encoding region infected in human PHA-PBC assessed as inhibition of p24 Gag protein production by ELISA; format: functional, organism-based; conditions: Human immunodeficiency virus 1, A
Procedure, shortened: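 Phytohemagglutinin-stimulated PBMs (10^6/ml) infected with 50 TCID50s of each primary isolate, cultured with or without drug in 10-fold serial dilutions. On day 7, supernatant p24 Gag was measured by automated chemiluminescent enzyme immunoassay. Triplicate.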

[6] = tested on: Human immunodeficiency virus 1; assay: Antiviral activity against HIV1 NL4-3 infected in human MT4 cells assessed as inhibition of p24 gag protein production by ELISA; format: functional, organism-based; conditions: Human immunodeficiency virus 1, NL4-3, MT4
Procedure, shortened: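 MT-4 cells (10^5/ml) were infected with 100 TCID50s of HIV-1 and cultured at 37°C with or without various drug concentrations. On day 7, supernatant p24 Gag was measured by automated chemiluminescent enzyme immunoassay. […] Assays were run in triplicate.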

[7] = tested on: Human immunodeficiency virus 1; assay: Antiviral activity against HIV1 G harboring L10I/V11I/T12E/I15V/L19I/R41K/M46L/L63P/A71T/V82A/L90M in protease encoding region infected in human PHA-PBC assessed as inhibition of p24 Gag protein production by ELISA; format: functional, organism-based; conditions: Human immunodeficiency virus 1, G
Procedure, shortened: (§2)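 Phytohemagglutinin-stimulated PBMs (10^6/ml) infected with 50 TCID50s of each primary isolate, cultured with or without drug in 10-fold serial dilutions. On day 7, supernatant p24 Gag was measured by automated chemiluminescent enzyme immunoassay. […] Triplicate.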

[8] = tested on: Human immunodeficiency virus 1; assay: Ratio of EC50 for HIV1 NL4-3 harboring L10F/M46I/I54V/V82A amino acid substitution in protease encoding region to EC50 for HIV1 NL4-3; format: functional; procedure, shortened: as §1
[9] = Cytotoxicity against human MT2 cells by MTT assay; format: cell-based
[10] = tested on: Human immunodeficiency virus 1; assay: Ratio of EC50 for HIV1 NL4-3 harboring L10I/G48V/I54V/L90M amino acid substitution in protease encoding region to EC50 for HIV1 NL4-3; format: functional; procedure, shortened: as §1
[11] = tested on: Human immunodeficiency virus 1; assay: Ratio of EC50 for HIV1 MM harboring L10I/K43T/M46L/I54V/L63P/A71V/V82A/L90M/Q92K in protease encoding region infected to EC50 for HIV1 ERS104pre; format: functional
[12] = tested on: Human immunodeficiency virus 1; assay: Antiviral activity against HIV1 NL4-3 harboring M46I/V82F/I84V amino acid substitution in protease encoding region infected in human MT4 cells assessed as inhibition of p24 Gag protein production selected at 5 uM of ritonavir by ELISA; format: functional, organism-based; conditions: Human immunodeficiency virus 1, NL4-3, MT4
Procedure, shortened: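 HIV-1NL4-3 (500 TCID50s) was passaged in MT-4 cells, starting at 0.01–0.03 µM PI and raising the drug generally two- to threefold as virus propagated. Cell-free passage used day-7 supernatants. Variants were then tested in MT-4 cells (10^5/ml) with 100 TCID50s, with or without drug, at 37°C. Day-7 p24 Gag was read by chemiluminescent immunoassay; EC50 vs drug-free control; triplicate.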

[13] = tested on: Human immunodeficiency virus 1; assay: Ratio of EC50 for HIV1 JSL harboring L10I/L24I/L33F/E35D/M36I/N37S/M46L/I54V/R57K/I62V/L63P/A71V/G73S/82A in protease encoding region to EC50 for HIV1 ERS104pre; format: functional
[14] = tested on: Human immunodeficiency virus 1; assay: Ratio of EC50 for HIV1 C harboring L10I/I15V/K20R/L24I/M36I/M46L/I54V/I62V/L63P/K70Q/V82A/L89M in protease encoding region to EC50 for HIV1 ERS104pre; format: functional
[15] = tested on: Human immunodeficiency virus 1; assay: Antiviral activity against HIV1 NL4-3 harboring L10F/V32I/M46I/I54M//A71V/I84V amino acid substitution in protease encoding region infected in human MT4 cells assessed as inhibition of p24 Gag protein production selected at 5 uM of amprenavir by ELISA; format: functional, organism-based; conditions: Human immunodeficiency virus 1, NL4-3, MT4
Procedure, shortened: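 Cell-free passage used day-7 supernatants. Variants were then tested in MT-4 cells (10^5/ml) with 100 TCID50s, with or without drug, at 37°C. Day-7 p24 Gag was read by chemiluminescent immunoassay; EC50 vs drug-free control; triplicate.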

[16] = tested on: Human immunodeficiency virus 1; assay: Antiviral activity against HIV1 JSL harboring L10I/L24I/L33F/E35D/M36I/N37S/M46L/I54V/R57K/I62V/L63P/A71V/G73S/82A in protease encoding region infected in human PHA-PBC assessed as inhibition of p24 Gag protein production by ELISA; format: functional, organism-based; conditions: Human immunodeficiency virus 1, JSL; procedure, shortened: as §2
[17] = tested on: Human immunodeficiency virus 1; assay: Ratio of EC50 for HIV1 A harboring L10I/I15V/E35D/N37E/K45R/I54V/L63P/A71V/V82T/L90M/I93L/C95F in protease encoding region to EC50 for HIV1 ERS104pre; format: functional
[18] = tested on: Human immunodeficiency virus 1; assay: Ratio of EC50 for HIV1 G harboring L10I/V11I/T12E/I15V/L19I/R41K/M46L/L63P/A71T/V82A/L90M in protease encoding region to EC50 for HIV1 ERS104pre; format: functional
[19] = Selectivity index, ratio of CC50 for human MT2 cells to EC50 for HIV1 LAI; format: toxicity, cell-based; conditions: read-out: Selectivity Index
[20] = tested on: Human immunodeficiency virus 1; assay: Antiviral activity against HIV1 TM harboring L10I/K14R/R41K/M46L/I54V/L63P/A71V/V82A/L90M/I93L in protease encoding region infected in human PHA-PBC assessed as inhibition of p24 Gag protein production by ELISA; format: functional, organism-based; conditions: Human immunodeficiency virus 1, TM; procedure, shortened: as §2

SMILES	Ratio EC50 [1]	Ratio EC50 [2]	Ratio EC50 [3]	Ratio EC50 [4]	EC50 [5]	EC50 [6]	EC50 [7]	Ratio EC50 [8]	CC50 [9]	Ratio EC50 [10]	Ratio EC50 [11]	EC50 [12]	Ratio EC50 [13]	Ratio EC50 [14]	EC50 [15]	EC50 [16]	Ratio EC50 [17]	Ratio EC50 [18]	selectivity ratio [19]	EC50 [20]
CC(C)CN(C[C@@H](O)[C@H](Cc1ccccc1)NC(=O)O[C@H]1CCOC1)S(=O)(=O)c1ccc(N)cc1	3	>36	14	9	160 nM	28 nM	230 nM	11	> 100000 nM	8	16	430 nM	26	9	> 1000 nM	660 nM	6	9	> 3000	
COc1ccc(S(=O)(=O)N(C[C@@H]2CCC(=O)N2)C[C@@H](O)[C@H](Cc2ccccc2)NC(=O)O[C@@H]2C[C@@H]3CCO[C@@H]3C2)cc1	2	2	1	2	14 nM	23 nM	28 nM	2	> 100000 nM	6	2	77 nM	2	1	37 nM	43 nM	1	1	> 3600	26 nM
CC(C)(C)NC(=O)[C@@H]1CN(Cc2cccnc2)CCN1C[C@@H](O)C[C@@H](Cc1ccccc1)C(=O)N[C@H]1c2ccccc2C[C@H]1O.O	19	16	>48	>71	> 1000 nM	14 nM	340 nM	>71		>71	>48	300 nM	>48	>48	220 nM	> 1000 nM	>48	16	1600	> 1000 nM
Cc1c(O)cccc1C(=O)N[C@@H](CSc1ccccc1)[C@H](O)CN1C[C@H]2CCCC[C@H]2C[C@H]1C(=O)NC(C)(C)C	>56	10	>63	36	330 nM		230 nM	28		18	>63	240 nM	>63	23	170 nM	> 1000 nM	21	14		> 1000 nM
CC(C)(C)NC(=O)[C@@H]1C[C@@H]2CCCC[C@@H]2CN1C[C@@H](O)[C@H](Cc1ccccc1)NC(=O)[C@H](CC(N)=O)NC(=O)c1ccc2ccccc2n1	4	2	30	3	100 nM	8 nM	27 nM	4	9900 nM	>125	30	10 nM	36	4	16 nM	320 nM	11	3	710	
